Data published in ChEMBL document CHEMBL1151981, “Bioactive pyridine-N-oxide disulfides from Allium stipitatum” (J Nat Prod, 2009).
In brackets after ≈: the same amount, converted by molar mass. Activity calls are given as the source filed them. The rule behind the calls is not given here.

Experiments:
[1] = test system: Mycobacterium tuberculosis; assay: Upregulation of Rv3463 RNA expression in Mycobacterium tuberculosis H37Rv ATCC 27294 at 2 to 10 ug/ml after 6 hrs by microarray analysis; assay type: functional, organism-based
Method in brief: (§1)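 H37Rv grown in 7H9 with 0.2% glycerol, 0.5% BSA fraction V, 0.05% Tween 80, 0.08% NaCl and 0.2% glucose to OD650 0.3. Treated with 2, 5 or 10 µg/mL compound, or matching DMSO, for 6 h. RNA isolated, labelled cDNA hybridised to microarrays. Predictive genes found by class prediction analysis.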

[2] = test system: Mycobacterium tuberculosis; assay: Effect on trxB2 RNA expression in Mycobacterium tuberculosis H37Rv ATCC 27294 at 2 to 10 ug/ml after 6 hrs by microarray analysis; assay type: functional, organism-based; method in brief: as §1
[3] = test system: Mycobacterium tuberculosis; assay: Upregulation of dnaK RNA expression in Mycobacterium tuberculosis H37Rv ATCC 27294 at 2 to 10 ug/ml after 6 hrs by microarray analysis; assay type: functional, organism-based; method in brief: as §1
[4] = test system: Mycobacterium tuberculosis; assay: Effect on trxC RNA expression in Mycobacterium tuberculosis H37Rv ATCC 27294 at 2 to 10 ug/ml after 6 hrs by microarray analysis; assay type: functional, organism-based; method in brief: as §1
[5] = test system: Mycobacterium tuberculosis; assay: Upregulation of clpB RNA expression in Mycobacterium tuberculosis H37Rv ATCC 27294 at 2 to 10 ug/ml after 6 hrs by microarray analysis; assay type: functional, organism-based; method in brief: as §1
[6] = test system: Mycobacterium tuberculosis; assay: Upregulation of Rv1335 RNA expression in Mycobacterium tuberculosis H37Rv ATCC 27294 at 2 to 10 ug/ml after 6 hrs by microarray analysis; assay type: functional, organism-based; method in brief: as §1
[7] = test system: Mycobacterium tuberculosis; assay: Upregulation of Rv1334 RNA expression in Mycobacterium tuberculosis H37Rv ATCC 27294 at 2 to 10 ug/ml after 6 hrs by microarray analysis; assay type: functional, organism-based; method in brief: as §1
[8] = test system: Mycobacterium tuberculosis; assay: Upregulation of hsp RNA expression in Mycobacterium tuberculosis H37Rv ATCC 27294 at 2 to 10 ug/ml after 6 hrs by microarray analysis; assay type: functional, organism-based; method in brief: as §1
[9] = test system: Mycobacterium tuberculosis; assay: Upregulation of dnaJ RNA expression in Mycobacterium tuberculosis H37Rv ATCC 27294 at 2 to 10 ug/ml after 6 hrs by microarray analysis; assay type: functional, organism-based; method in brief: as §1
[10] = test system: Mycobacterium tuberculosis; assay: Upregulation of Rv0331 RNA expression in Mycobacterium tuberculosis H37Rv ATCC 27294 at 2 to 10 ug/ml after 6 hrs by microarray analysis; assay type: functional, organism-based; method in brief: as §1
[11] = test system: Mycobacterium tuberculosis; assay: Upregulation of sigH RNA expression in Mycobacterium tuberculosis H37Rv ATCC 27294 at 2 to 10 ug/ml after 6 hrs by microarray analysis; assay type: functional, organism-based; method in brief: as §1
[12] = test system: Mycobacterium tuberculosis; assay: Upregulation of Rv3054c RNA expression in Mycobacterium tuberculosis H37Rv ATCC 27294 at 2 to 10 ug/ml after 6 hrs by microarray analysis; assay type: functional, organism-based; method in brief: as §1
[13] = test system: Mycolicibacterium phlei; assay: Antibacterial activity against Mycobacterium phlei after 72 hrs; assay type: functional
Method in brief: (§2)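 Fast-growing mycobacteria obtained from NCTC; cultures grown on Columbia blood agar with 7% defibrinated horse blood at 37 °C for 72 h before MIC determination. Ethambutol and isoniazid served as positive controls.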

[14] = test system: Mycolicibacterium fortuitum; assay: Antibacterial activity against Mycobacterium fortuitum after 72 hrs; assay type: functional; method in brief: as §2
[15] = test system: Mycolicibacterium smegmatis; assay: Antibacterial activity against Mycobacterium smegmatis after 72 hrs; assay type: functional; method in brief: as §2
[16] = test system: Staphylococcus aureus; assay: Antibacterial activity against Staphylococcus aureus SA1199B overexpressing NorA efflux pump after 72 hrs; assay type: functional
[17] = test system: Staphylococcus aureus; assay: Antibacterial activity against Staphylococcus aureus EMRSA15 after 72 hrs; assay type: functional; conditions: EMRSA15, 72 h
Method in brief: (§3)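 S. aureus strains tested in a MIC assay; norfloxacin and oxacillin used as positive controls.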

[18] = test system: Staphylococcus aureus; assay: Antibacterial activity against tetracycline-effluxing Staphylococcus aureus XU212 after 72 hrs; assay type: functional; conditions: XU212, 72 h; method in brief: as §3
[19] = Cytotoxicity against human WI38 cells after 96 hrs by sulforhodamine B assay; assay type: cell-based; conditions: WI-38, 96 h
Method in brief: (§4)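 SRB assay. Cells seeded at 4000/well in DMEM and allowed to attach overnight at 37 °C, 5% CO2. Exposed in quadruplicate to freshly made compound, 0.1–25 µM, for 96 h. Fixed with ice-cold 10% TCA for 30 min, stained with 0.4% SRB in 1% acetic acid for 15 min. Absorbance read at 540 nm as % of untreated control; IC50 derived from means.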

[20] = test system: Mycobacterium tuberculosis; assay: Antibacterial activity against Mycobacterium tuberculosis H37Rv ATCC 27294 assessed as decrease in viable bacterial counts at 1.25 ug/ml after 7 days by spot-culture growth inhibition assay; assay type: functional
[21] = test system: A549; assay: Cytotoxicity against human A549 cells after 96 hrs by sulforhodamine B assay; assay type: functional, cell-based; conditions: A549, 96 h; method in brief: as §4
[22] = test system: HT-29; assay: Cytotoxicity against human HT-29 cells after 96 hrs by sulforhodamine B assay; assay type: functional, cell-based; conditions: HT-29, 96 h; method in brief: as §4
[23] = test system: Mus musculus; assay: Toxicity in C57BL/6 mouse assessed as lethality at 300 mg/kg administered as single dose via oral gavage for 3 days measured 3 days after final dose; assay type: organism-based; set-up: dose 300 mg/kg, route oral; conditions: in vivo, 72 h
Method in brief: (§5)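 Female C57BL/6 mice, three per dose, got a single oral gavage dose of 30, 100 or 300 mg/kg. Observed at 4 and 6 h after dosing, then twice daily for 1 week. The tabulated data describe 3-day dosing.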

[24] = test system: MCF7; assay: Cytotoxicity against human MCF7 cells after 96 hrs by sulforhodamine B assay; assay type: functional, cell-based; conditions: MCF7, 96 h; method in brief: as §4
[25] = test system: Mus musculus; assay: Toxicity in C57BL/6 mouse assessed as lethality at 300 mg/kg administered as single dose via oral gavage for 3 days measured 2 days after final dose; assay type: organism-based; set-up: dose 300 mg/kg, route oral; conditions: in vivo, 48 h; method in brief: as §5
[26] = test system: Mycobacterium tuberculosis; assay: Antibacterial activity against Mycobacterium tuberculosis infected in GKO C57BL/6 mouse assessed as bacterial number in lung at 30 mg/kg/day administered 14 days postinfection via oral gavage for nine consecutive days measured on day 24 postinfection; assay type: functional
Method in brief: (§6)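 Female GKO C57BL/6 mice, 8–10 weeks old, infected by low-dose aerosol with M. tuberculosis Erdman (50–100 CFU uptake confirmed day 1). Daily oral gavage in 0.5% methyl cellulose from day 14 for nine consecutive days; isoniazid given at 25 mg/kg/day. Five mice per group, with untreated and pretreatment controls. Lung and spleen CFU log-transformed; one-way ANOVA with Tukey test.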

[27] = test system: Mycobacterium tuberculosis; assay: Antibacterial activity against Mycobacterium tuberculosis infected in GKO C57BL/6 mouse assessed as bacterial number in spleen at 30 mg/kg/day administered 14 days postinfection via oral gavage for nine consecutive days measured on day 24 postinfection; assay type: functional; method in brief: as §6
[28] = test system: Mus musculus; assay: Toxicity in C57BL/6 mouse assessed as adverse effect at 30 mg/kg administered as single dose via oral gavage for 3 days measured after 3 days post final dose; assay type: organism-based; set-up: dose 30 mg/kg, route oral; conditions: in vivo, 72 h
[29] = test system: Mycolicibacterium smegmatis; assay: Antibacterial activity against Mycobacterium smegmatis mc2 2700 after 72 hrs; assay type: functional; conditions: mc2 2700, 72 h
[30] = Toxicity in C57BL/6 mouse assessed as maximum tolerated dose administered as single dose via oral gavage for 3 days measured twice daily for 1 week after final dose; assay type: organism-based; conditions: in vivo; method in brief: as §5
[31] = test system: Mycobacterium tuberculosis; assay: Antibacterial activity against Mycobacterium tuberculosis H37Rv ATCC 27294 assessed as decrease in viable bacterial counts at 0.01 to 5 ug/ml after 14 days by spot-culture growth inhibition assay; assay type: functional, organism-based
Method in brief: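 Mid-exponential cultures (BCG rotated in 7H9/ADC/Tween 80; H37Rv standing in 7H9/OADC/Tween 80) diluted to 10³ cells/mL. 5 µL spotted onto 7H10 agar with 10% OADC containing compound at 0.01, 0.1, 0.5, 1 and 5 µg/mL. Incubated at 37 °C for 14 days. MIC taken as lowest concentration with no growth; no-compound well as growth control.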

[32] = Toxicity in C57BL/6 mouse assessed as maximum tolerated dose administered as single dose via oral gavage for 3 days measured 4 hrs after final dose; assay type: organism-based; conditions: in vivo; method in brief: as §5
[33] = test system: Mycolicibacterium smegmatis; assay: Inhibition of fatty acid biosynthesis in Mycobacterium smegmatis assessed as inhibition of [14C]acetate incorporation into soluble lipid at 30 ug/ml treated 2 hrs before [14C]acetate addition measured after 2 hrs of [14C]acetate infusion by whole-cell assay; assay type: functional, organism-based
Method in brief: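 Replicating M. smegmatis whole cells exposed to compound at 30 µg/mL for 2 h, then [1-14C]acetate added for a further 2 h. Soluble lipids (mostly fatty acids) extracted and counts per minute compared with untreated control.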

[34] = Toxicity in C57BL/6 mouse assessed as maximum tolerated dose administered as single dose via oral gavage for 3 days measured 6 hrs after final dose; assay type: organism-based; conditions: in vivo; method in brief: as §5
[35] = test system: Mus musculus; assay: Toxicity in C57BL/6 mouse assessed as transient lethargy at 100 mg/kg administered as single dose via oral gavage for 3 days measured 3 days after final dose; assay type: organism-based; set-up: dose 100 mg/kg, route oral; conditions: in vivo, 72 h

SMILES	Activity [1]	Activity [2]	Activity [3]	Activity [4]	Activity [5]	Activity [6]	Activity [7]	Activity [8]	Activity [9]	Activity [10]	Activity [11]	Activity [12]	MIC [13]	MIC [14]	MIC [15]	MIC [16]	MIC [17]	MIC [18]	also measured
Oc1cccc2cccnc12	Active	Active	Active	Active	Active	Active	Active	Active	Active	Active	Active	Active							
CC[C@@H](CO)NCCN[C@@H](CC)CO [ETHAMBUTOL]													2 µg/mL (≈ 9.79 µM)	2 µg/mL (≈ 9.79 µM)	32 µg/mL (≈ 157 µM)				
CSSc1ccccn1													16 µg/mL (≈ 102 µM)	8 µg/mL (≈ 50.9 µM)	8 µg/mL (≈ 50.9 µM)	2 µg/mL (≈ 12.7 µM)	2 µg/mL (≈ 12.7 µM)	4 µg/mL (≈ 25.4 µM)	
CSSc1cccc[n+]1[O-]	Active	Active	Active	Active	Active	Active	Active	Active	Active	Active	Active	Active	2 µg/mL (≈ 11.5 µM)	8 µg/mL (≈ 46.2 µM)	8 µg/mL (≈ 46.2 µM)	2 µg/mL (≈ 11.5 µM)	0.5 µg/mL (≈ 2.89 µM)	1 µg/mL (≈ 5.77 µM)	IC50 [19]: 800 nM; Activity [20]: 99%; IC50 [21]: 220 nM; IC50 [22]: 1840 nM; Activity [23]: Toxic; IC50 [24]: 350 nM; Activity [25]: Toxic; log10cfu [26]: 8.17; log10cfu [27]: 6.17; Activity [28]: Non-toxic; MIC [29]: 8 µg/mL (≈ 46.2 µM); MTD at 168 h [30]: 30 mg/kg; Activity [31]: Active; MTD at 4 h [32]: 30 mg/kg; inhibition [33]: Active; MTD at 6 h [34]: 30 mg/kg; Activity [35]: Toxic
CCn1cc(C(=O)O)c(=O)c2cc(F)c(N3CCNCC3)cc21 [NORFLOXACIN]																32 µg/mL (≈ 100 µM)	0.5 µg/mL (≈ 1.57 µM)	16 µg/mL (≈ 50.1 µM)	
CC1=CC(=O)c2ccccc2C1=O	Active	Active	Active	Active	Active	Active	Active	Active	Active	Active	Active	Active							
CSCSSc1cccc[n+]1[O-]													2 µg/mL (≈ 9.12 µM)	8 µg/mL (≈ 36.5 µM)	4 µg/mL (≈ 18.2 µM)	1 µg/mL (≈ 4.56 µM)	0.5 µg/mL (≈ 2.28 µM)	1 µg/mL (≈ 4.56 µM)	IC50 [19]: 890 nM; IC50 [21]: 780 nM; IC50 [24]: 390 nM; MIC [29]: 4 µg/mL (≈ 18.2 µM); Activity [31]: Active
